Assay results gathered from unrelated publications.
Protocols differ between the studies behind these lines.
Target: Serine/threonine-protein kinase Chk1 (CHEK1, Homo sapiens, UniProt O14757)
Sequence (O14757 1-476, as in one of the studies): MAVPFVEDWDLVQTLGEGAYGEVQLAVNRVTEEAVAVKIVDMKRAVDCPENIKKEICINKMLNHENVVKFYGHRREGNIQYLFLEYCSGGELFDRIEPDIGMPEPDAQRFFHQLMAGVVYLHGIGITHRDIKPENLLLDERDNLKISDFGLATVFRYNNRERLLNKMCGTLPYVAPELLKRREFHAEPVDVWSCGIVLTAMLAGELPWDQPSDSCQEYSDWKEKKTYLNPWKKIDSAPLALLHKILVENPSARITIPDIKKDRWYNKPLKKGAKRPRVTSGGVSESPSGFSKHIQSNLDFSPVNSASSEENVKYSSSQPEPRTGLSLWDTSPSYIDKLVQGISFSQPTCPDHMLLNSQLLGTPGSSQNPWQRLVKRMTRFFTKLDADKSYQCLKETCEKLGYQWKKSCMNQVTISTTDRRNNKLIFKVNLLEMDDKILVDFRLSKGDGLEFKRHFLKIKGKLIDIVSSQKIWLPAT

With `O=C1Nc2ccc(Cl)cc2C1=Cc1cc(Cl)c(O)c(Cl)c1` the remaining signal was 86.4% (cell-free assay; 0.5 µM).
`CC(C)(C)c1nc(-c2cccc(NS(=O)(=O)c3c(F)cccc3F)c2F)c(-c2ccnc(N)n2)s1` has a remaining activity of 100% (enzyme activity; inhibitor; radiometric; 1 µM).
For `O=C(NS(=O)(=O)c1ccc(NCC2CCOCC2)c([N+](=O)[O-])c1)c1ccc(N2CCN(Cc3ccc(C(F)(F)F)cc3-c3ccc(Cl)cc3)CC2)cc1Oc1cnc2[nH]ccc2c1`, the remaining binding was 100% (cell-free assay; competition with immobilised ligand; 1 µM).
`CCN(CC)CCNC(=O)c1c(C)[nH]c(/C=C2\C(=O)Nc3ccc(F)cc32)c1C` has a remaining signal of 29.2% (cell-free assay; 0.5 µM).
The remaining binding of `C[C@@]1(Cc2ccc(C#N)cc2)C(=O)N(c2cc(Cl)cc(Cl)c2)c2ncc(C(=O)NC3(c4nc(C5CCC5)no4)CC3)n21` is reported as 90% (cell-free assay; competition with immobilised ligand; 1 µM).
`COc1cc(/C=C/C(=O)CC(=O)/C=C/c2ccc(O)c(OC)c2)ccc1O` gave an activity vs control of 57% (enzyme activity; inhibitor; 1 µM).
For `Cc1nccc(COC(=O)N2C[C@@H]3[C@@H](CNC(=O)c4ccc5[nH]nnc5c4)[C@@H]3C2)n1`, the remaining binding was 100% (cell-free assay; competition with immobilised ligand; 1 µM).
`Cc1sc(C(=O)NC2COC2)cc1-n1cc(NC(=O)Nc2c(F)cccc2Cl)cn1` has a remaining activity of 118% (enzyme activity; inhibitor; 10 µM).
With `CC(C)(C)C(=O)c1sc(NC2CCCCC2)nc1N` the remaining activity was 80% (enzyme activity; inhibitor; 10 µM).
The remaining signal of `O=C1NC(=O)c2cc(Nc3ccc(F)cc3)c(Nc3ccc(F)cc3)cc21` is reported as 104% (cell-free assay; 0.5 µM).
The remaining activity of `Nc1nc(NC2CCCCC2)sc1C(=O)c1ccccc1` is reported as 96% (enzyme activity; inhibitor; 10 µM).
`CCN1CCN(Cc2ccc(NC(=O)c3ccc(C)c(/C=C/c4cnc5[nH]ccc5c4OC)c3)cc2C(F)(F)F)CC1` gave an inhibition of -51.1% (target engagement in cells; inhibitor; chemoproteomics; A-375; 5 µM).
`O=C(Nc1cnn(-c2csc(C(=O)NC3COC3)c2)c1)Nc1ccccc1Cl` has a remaining activity of 98.7% (enzyme activity; inhibitor; 5 µM).
The remaining signal of `C[C@@H]1CCN(C(=O)CC#N)C[C@@H]1N(C)c1ncnc2[nH]ccc12` is reported as 94.1% (cell-free assay; inhibitor; 0.5 µM).
For `Oc1cccc(-c2nc(N3CCOCC3)c3oc4ncccc4c3n2)c1`, the remaining activity was 115% (enzyme activity; inhibitor; 10 µM).
`Cc1cc(NC(=O)c2cccc3cc(-c4cccc5[nH]nc(N)c45)ccc23)ccc1F` gave an activity vs control of 96% (enzyme activity; inhibitor; 0.1 µM).
`CCS(=O)(=O)c1cc2cc(C[C@](O)(CC(C)(C)c3ccc(F)cc3C(N)=O)C(F)(F)F)[nH]c2cn1` gave a remaining binding of 97% (cell-free assay; competition with immobilised ligand; 1 µM).
`Cc1ccc(C(=O)NCc2ccsc2)cc1C#Cc1cn(C(C)C)c2ncnc(N)c12` gave an activity vs control of 87% (enzyme activity; inhibitor; 1 µM).
The remaining binding of `COc1ccc2cc(OCC3(C(=O)O)CN(C(=O)c4ccc(F)cc4)C3)ccc2c1` is reported as 87% (cell-free assay; competition with immobilised ligand; 1 µM).
For `N#CCCc1ccc2c(c1)-c1[nH]c3ccc([N+](=O)[O-])cc3c1CC(=O)N2`, the remaining signal was 45.1% (cell-free assay; 0.5 µM).
With `CN(C)CC#Cc1ccc(OCCCc2sc(N3CCc4cccc(C(=O)Nc5nc6ccccc6s5)c4C3)nc2C(=O)O)c(F)c1` the remaining binding was 89% (cell-free assay; competition with immobilised ligand; 1 µM).
`COc1cc(Nc2cnc(C#N)c(O[C@H](C)CN(C)C)n2)ncc1-c1cnn(C)c1` has a remaining activity of 6% (enzyme activity; inhibitor; radiometric; 10 µM).
For `CO[C@@H](C)c1c(Nc2ccc([C@@H](N(C)C(=O)C3CCS(=O)(=O)CC3)C(F)(F)F)cc2)cnc2cc(Cl)nn12`, the remaining binding was 95% (cell-free assay; competition with immobilised ligand; 1 µM).
With `Cc1ccc(C(=O)Nc2ccc(CN3CCN(C)CC3)c(C(F)(F)F)c2)cc1C#Cc1cnc2cccnn12` the remaining activity was 96% (enzyme activity; inhibitor; 23.5 nM).
